# Measured values from ChEMBL document CHEMBL1687724, “Roles of NF-kappaB activation and peroxisome proliferator-activated receptor gamma inhibition in the effect of rifampin on inducible nitric oxide synthase transcription in human lung epithelial cells” (Antimicrob Agents Chemother, 2009).
# Active and inactive are the calls of the source. No cut-off for these calls is given here.
# Legend:
# A549 [1] = experiment: Induction of iNOS expression in human A549 cells at 25 to 50 ug/ml by Western blot analysis; assay type: functional, cell-based
# A549 [2] = experiment: Effect on JNK phosphorylation in human A549 cells assessed as increase in IL1-beta, TNF-alpha and IFN-gamma-induced phosphorylation at 50 ug/ml after 15 to 30 mins by Western immunoblotting analysis; assay type: functional, cell-based
# Outline: (§1)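 A549 cells serum/antibiotic-starved 24 h, then given cytokine mix (IL-1β, TNF-α, IFN-γ) with or without rifampin (50 μg/ml); total lysates at 15, 30, 60 min; 20–30 μg protein on 10% SDS-PAGE, immunoblotted for phospho-ERK1/2, phospho-JNK, phospho-p38 and total forms; ECL detection, densitometry.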
# A549 [3] = experiment: Effect on NF-kappaB activation in 100 ng/ml IL-1beta, TNF-alpha and IFN-gamma-stimulated human A549 cells assessed as degradation of inhibitory subunit IkappaB measured upto 3 hrs at 50 ug/ml by Western blot analysis; assay type: functional, cell-based
# Outline: (§2)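 A549 cells (2 × 10⁶/dish) starved 24 h, then exposed to cytokine mix (100 ng/ml each) ± rifampin 50 μg/ml, or rifampin alone; lysates taken over time (30 min to 3 h), 20–30 μg protein immunoblotted for IκB, ECL detection, densitometry; three experiments.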
# A549 [4] = experiment: Induction of NF-kappaB activation in human A549 cells assessed as fold increase in NF-kappaB/DNA binding at 50 ug/ml by electrophoretic mobility shift assay; assay type: functional, cell-based
# Outline: (§3)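 Nuclear extracts from A549 cells 2 h after cytokine mix (IL-1β, TNF-α, IFN-γ) ± rifampin 50 μg/ml; 2 μl extract bound to biotin-labeled NF-κB consensus probe, 5% native PAGE in TBE, streptavidin-HRP chemiluminescence; specificity checked with cold NF-κB oligonucleotide.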
# A549 [5] = experiment: Effect on ERK1/2 phosphorylation in human A549 cells assessed as increase in IL1-beta, TNF-alpha and IFN-gamma-induced phosphorylation at 50 ug/ml after 15 to 30 mins by Western immunoblotting analysis; assay type: functional, cell-based; outline: as §1
# [6] = biological target: Nitric oxide synthase, inducible (Homo sapiens) (UniProt P35228); experiment: Effect on iNOS in human A549 cells assessed as increase in iNOS mRNA expression at 50 ug/ml after 19 hrs by TaqMan real-time RT-PCR relative to control; assay type: cell-based
# Chain of Nitric oxide synthase, inducible (Homo sapiens) (P35228 whole entry): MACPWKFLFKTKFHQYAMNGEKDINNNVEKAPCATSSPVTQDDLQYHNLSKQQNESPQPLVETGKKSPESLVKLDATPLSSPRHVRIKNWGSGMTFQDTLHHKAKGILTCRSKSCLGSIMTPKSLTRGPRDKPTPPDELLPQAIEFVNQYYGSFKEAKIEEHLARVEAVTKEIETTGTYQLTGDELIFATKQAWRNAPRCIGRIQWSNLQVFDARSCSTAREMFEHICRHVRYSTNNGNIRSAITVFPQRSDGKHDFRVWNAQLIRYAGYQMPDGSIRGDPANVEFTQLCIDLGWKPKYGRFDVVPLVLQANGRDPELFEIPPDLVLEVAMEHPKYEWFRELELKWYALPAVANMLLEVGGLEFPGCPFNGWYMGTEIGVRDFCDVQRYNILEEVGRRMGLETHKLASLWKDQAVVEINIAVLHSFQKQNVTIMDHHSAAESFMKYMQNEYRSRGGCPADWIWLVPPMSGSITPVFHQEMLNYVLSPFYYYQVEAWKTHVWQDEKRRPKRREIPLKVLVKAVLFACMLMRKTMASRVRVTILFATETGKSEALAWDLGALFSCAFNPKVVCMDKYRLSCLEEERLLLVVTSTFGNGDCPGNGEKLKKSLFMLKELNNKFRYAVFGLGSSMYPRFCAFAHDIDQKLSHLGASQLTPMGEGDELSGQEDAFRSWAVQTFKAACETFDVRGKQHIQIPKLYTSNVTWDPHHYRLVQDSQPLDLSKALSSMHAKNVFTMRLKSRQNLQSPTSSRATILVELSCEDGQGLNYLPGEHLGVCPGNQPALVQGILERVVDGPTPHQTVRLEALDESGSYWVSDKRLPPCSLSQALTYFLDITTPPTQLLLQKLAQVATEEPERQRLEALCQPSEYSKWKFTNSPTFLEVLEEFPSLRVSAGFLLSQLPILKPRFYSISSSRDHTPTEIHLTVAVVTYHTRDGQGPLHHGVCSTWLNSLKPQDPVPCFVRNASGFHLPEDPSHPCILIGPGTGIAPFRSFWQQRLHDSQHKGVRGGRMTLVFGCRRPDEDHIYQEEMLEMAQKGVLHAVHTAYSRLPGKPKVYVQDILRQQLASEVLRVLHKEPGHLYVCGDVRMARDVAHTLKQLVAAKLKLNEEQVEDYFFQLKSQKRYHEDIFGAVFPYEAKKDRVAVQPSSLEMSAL
# Outline: (§4)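 A549 cells starved 24 h, then 19 h with cytokine mix (100 ng/ml each) ± rifampin 10 or 50 μg/ml (DMSO stock diluted ≥1:1,000); 2 μg total RNA reverse transcribed (random hexamers), iNOS by TaqMan real-time RT-PCR normalized to β-actin; medium-only control set to 1; four experiments, mean ± SEM.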
# A549 [7] = experiment: Effect on NF-kappaB activation in human A549 cells assessed as degradation of inhibitory subunit IkappaB after 30 mins at 50 ug/ml by Western blot analysis; assay type: functional, cell-based; outline: as §2
# HT-29 = experiment: Effect on iNOS expression in human HT-29 cells assessed as increase in 100 ng/ml IL1-beta, TNF-alpha and IFN-gamma-stimulated iNOS […] expression normalized to beta-actin expression level at 10 to 50 ug/ml after 24 hrs by Western blot analysis; assay type: functional, cell-based
# A549 [8] = experiment: Effect on iNOS expression in human A549 cells assessed as fold increase in 100 ng/ml IL1-beta, TNF-alpha and IFN-gamma-stimulated iNOS mRNA expression at 50 ug/ml after 19 hrs by TaqMan real-time RT-PCR relative to control; assay type: functional; outline: as §4
# DLD-1 = experiment: Effect on iNOS expression in human DLD1 cells assessed as increase in 100 ng/ml IL1-beta, TNF-alpha and IFN-gamma-stimulated iNOS […] expression normalized to beta-actin expression level at 10 to 50 ug/ml after 24 hrs by Western blot analysis; assay type: functional, cell-based
# A549 [9] = experiment: Effect on NF-kappaB activation in 100 ng/ml IL-1beta, TNF-alpha and IFN-gamma-stimulated human A549 cells assessed as degradation of inhibitory subunit IkappaB at 50 ug/ml by Western blot analysis; assay type: functional, cell-based; outline: as §2
# A549 [10] = experiment: Effect on iNOS expression in human A549 cells assessed as fold increase in 100 ng/ml IL1-beta, TNF-alpha and IFN-gamma-stimulated iNOS mRNA expression at 10 ug/ml after 19 hrs by TaqMan real-time RT-PCR relative to control; assay type: functional; outline: as §4
# [11] = Cmax in serum of human patient undergoing fibre-optic bronchoscopy at 600 mg, po administered as single dose; assay type: ADME, organism-based; parameters: dose 600 mg, route oral
# A549 [12] = experiment: Effect on STAT-1 phosphorylation in human A549 cells assessed as increase in IL1-beta, TNF-alpha and IFN-gamma-induced phosphorylation at 50 ug/ml after 15 to 30 mins by Western immunoblotting analysis; assay type: functional, cell-based
# Outline: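 A549 cells starved 24 h in serum- and antibiotic-free medium, treated with cytokine mix (IL-1β, TNF-α, IFN-γ) ± rifampin; total lysates immunoblotted (10% SDS-PAGE, PVDF) with rabbit anti-phospho-STAT-1; ECL detection with densitometry.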
# A549 [13] = experiment: Induction of iNOS expression in human A549 cells at 25 to 50 ug/ml by Western blot analysis in presence of IFN-gamma; assay type: functional, cell-based
# Outline: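 A549 cells starved 24 h, then given rifampin with IFN-γ, each agent alone, or cytokine mix; total cell extracts prepared 20 h after stimulation and immunoblotted with rabbit anti-iNOS, ECL detection.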
# A549 [14] = experiment: Effect on p38 phosphorylation in human A549 cells assessed as increase in IL1-beta, TNF-alpha and IFN-gamma-induced phosphorylation at 50 ug/ml after 15 to 30 mins by Western immunoblotting analysis; assay type: functional, cell-based; outline: as §1
# A549 [15] = experiment: Effect on PPARgamma expression in human A549 cells assessed as decrease in PPARgamma expression normalized to beta-actin expression level at 50 ug/ml by Western blot analysis; assay type: functional, cell-based
# Outline: (§5)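 A549 cells starved 24 h, then 24 h with medium, cytokine mix (100 ng/ml each), or mix plus graded rifampin; whole-cell extracts immunoblotted with mouse anti-PPARγ, signal normalized to β-actin by densitometry; five experiments, mean ± SEM, unpaired t test.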
# A549 [16] = experiment: Induction of NF-kappaB activation in IL1-beta, TNF-alpha and IFN-gamma-stimulated human A549 cells assessed as fold increase in NF-kappaB/DNA binding at 50 ug/ml by electrophoretic mobility shift assay; assay type: functional; outline: as §3
# A549 [17] = experiment: Reduction in PPARgamma expression in human A549 cells assessed as increase in 100 ng/ml IL1-beta, TNF-alpha and IFN-gamma-induced PPARgamma down regulation normalized to beta-actin expression level at 50 ug/ml by Western blot analysis; assay type: functional, cell-based; outline: as §5
smiles,measurement,setting,value
CO[C@H]1/C=C/O[C@@]2(C)Oc3c(C)c(O)c4c(O)c(c(/C=N/N5CCN(C)CC5)c(O)c4c3C2=O)NC(=O)/C(C)=C\C=C\[C@H](C)[C@H](O)[C@@H](C)[C@@H](O)[C@@H](C)[C@H](OC(C)=O)[C@@H]1C [RIFAMPIN],Activity,A549 [1],inactive
same,Activity,A549 [2],inactive
same,Activity,A549 [3],Active
same,Activity,A549 [4],Active
same,Activity,A549 [5],inactive
same,Activity,[6],inactive
same,Activity,A549 [7],Active
same,Activity,HT-29,Dose-dependent effect
same,fold change (FC),A549 [8],4
same,Activity,DLD-1,inactive
same,Activity,A549 [9],Active
same,fold change (FC),A549 [10],1.9
same,Cmax,[11],15000 ng/mL
same,Activity,A549 [12],inactive
same,Activity,A549 [13],Active
same,Activity,A549 [14],inactive
same,Activity,A549 [15],inactive
same,fold change (FC),A549 [16],2.1
same,Activity,A549 [17],Active
